Data: PubChem BioAssay AID522 (The Scripps Research Institute Molecular Screening Center, 2006)
Hit rate of the full screen: of about 65,000 compounds, about 1,200 (1.8%) were called active. Shown is part of a subset that was picked to be rich in actives. Unmarked numbers belong to inactive results.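 The calls were made as follows: active = activation above the mean activation of all tested compounds plus 3 SD (cut at about 50% in these data); inactive = the rest.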

Target: Steroidogenic factor 1 (Homo sapiens) (UniProt Q13285)
Experiment: activators of human SF-1, primary screen, cell-based, CHO-K1, Gal4-SF-1 LBD, luciferase luminescence (AID 522)
Conditions: CHO-K1 Gal4-SF-1 LBD luciferase reporter; at 10 µM; hits give high values; % increase over DMSO SF-1-specific signal
How it was run: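 System: CHO-K1 cells with Gal4–hSF-1 LBD chimera plus Gal4-driven luciferase; quantity: 4,000 CHO-K1 cells per well; compound: one dose, 10 µM compound, 1% DMSO; times: 20 h compound treatment, 37 °C; measured by: SteadyLite luciferase luminescence; read-out: percent activation versus DMSO; benchmarks: DMSO and mock-transfected background; replicates: one test per compound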

Steroidogenic factor 1 (Homo sapiens), sequence (Q13285 whole entry, looked up, the tested form may be a part): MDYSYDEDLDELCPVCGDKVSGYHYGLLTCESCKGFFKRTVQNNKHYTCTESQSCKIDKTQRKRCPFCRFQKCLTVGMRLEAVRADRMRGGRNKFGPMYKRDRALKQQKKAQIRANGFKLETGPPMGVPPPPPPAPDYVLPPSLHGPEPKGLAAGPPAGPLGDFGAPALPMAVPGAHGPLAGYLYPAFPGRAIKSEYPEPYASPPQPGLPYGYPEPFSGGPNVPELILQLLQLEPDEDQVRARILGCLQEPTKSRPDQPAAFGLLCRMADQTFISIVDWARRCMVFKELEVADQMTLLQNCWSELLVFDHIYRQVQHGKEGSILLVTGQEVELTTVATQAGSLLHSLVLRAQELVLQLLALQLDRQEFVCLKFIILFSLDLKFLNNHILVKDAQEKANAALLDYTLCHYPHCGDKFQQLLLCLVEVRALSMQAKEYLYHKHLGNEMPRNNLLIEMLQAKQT

Compared with COc1ccc(NC(=O)c2c(C)oc3c2CCCC3)cc1, CCCNC(=O)Nc1ccccc1C(=O)Nc1ccc(OC)cc1 is lower in activation: 26.5% for the first, 7.4% for the second.

Compared with O=C(c1cc(-c2ccccc2O)on1)N1CCCC1, O=C(c1cc(-c2cccs2)on1)N1CCCCC1 is higher in activation: 20.3% for the first, 41.3% for the second.

Compared with COc1ccccc1N1CCN(C(=O)c2cc(-c3ccc(Br)cc3)on2)CC1, COc1ccccc1Cc1nc(-c2ccc(C)cc2)no1 is higher in activation: 3.2% for the first, 16.4% for the second.

Going from COC(=O)c1cc(Cl)c(NC(=O)c2ccco2)cc1OC to Cc1ccc(Cn2c(NC(=O)c3ccco3)nc3ccccc32)cc1, the activation rises from -3% to -1.8%.

Going from CN(C)Cc1c(C#N)c2ccccc2n1C to Cn1c(COc2ccc(Cl)cc2)nc2ccccc2c1=O, the activation rises from -11.9% to 45%.

Compared with Cc1ccc(C(=O)CSc2nc3ccccc3c(=O)n2N)o1, O=C(CSc1nnc(-c2ccco2)n1Cc1ccccc1)NC(=O)NCc1ccco1 is lower in activation: 32.8% for the first, -12.1% for the second.

Going from CCOC(=O)c1cccc(NC(=O)CN(c2ccc(C)cc2)S(=O)(=O)c2c(C)noc2C)c1 to Cc1cc(C)cc(N(CC(=O)NCC2CCCO2)S(=O)(=O)c2c(C)noc2C)c1 (stereo not given), the activation falls from -5.1% to -8.7%.

Going from CC(=O)N1CCC(C(=O)Nc2nc(-c3ccccc3)ns2)CC1 to Cc1c(C(=O)NCC2CCCO2)sc2nc(-c3ccccc3)cn12 (stereo not given), the activation rises from -1.6% to 9%.

Compared with COc1ccc(CN(C(=O)c2cccs2)c2nccs2)cc1OC, COc1ccc(NC(=O)CSc2nnc(-c3cccs3)n2Cc2ccco2)cc1OC is lower in activation: 7.7% for the first, -6% for the second.

Going from Cn1c(=NC(=O)CSCC(=O)N2CCCCC2)sc2ccccc21 to C=CCn1c(=O)c2ccccc2n2c(SCC(=O)N3CCCc4ccccc43)nnc12, the activation falls from 8.9% to -8.3%.

First: CC(=O)Oc1ccc(C)cc1N1C(=O)c2ccc(C(=O)O)cc2C1=O
Second: COC(=O)c1ccc(NC(=O)C(C)N2C(=O)c3ccccc3C2=O)cc1 (stereo not given)
The activation of the first is lower: -0.3% for the first, 11.6% for the second.

First: Cn1c(CC(=O)Nc2ccccc2)nnc1SCC(=O)c1ccccc1
Second: O=C(CSc1nnc(-c2ccco2)n1CC1CCCO1)c1ccccc1 (stereo not given)
The activation of the first is lower: 4.4% for the first, 16.7% for the second.

Going from Clc1ccc(Cc2nn3c(-c4ccncc4)nnc3s2)cc1 to Cc1cc(NC(=O)c2cc(-c3cccs3)on2)nn1Cc1ccc(Cl)cc1, the activation falls from 15.3% to -2.6%.

Going from CSC1=NCCN1C(=O)c1ccc(S(=O)(=O)N2CCOCC2)cc1 to CC(=O)Nc1ccc(S(=O)(=O)N2CCN(CCCOc3cc(C)ccc3C)CC2)cc1, the activation rises from -27.8% to -14.5%.

Compared with CCN(CC)C(=O)CCC(=O)Nc1ccc(C(=O)OC)cc1, O=C1CCC(C(=O)Nc2ccc(OC(F)F)cc2)N1 (stereo not given) is lower in activation: -4.8% for the first, -10.9% for the second.

First: CCOc1ccc(Nc2oc(Cc3ccccc3)nc2C#N)cc1
Second: N#Cc1nc(COc2ccc(-c3ccccc3)cc2)oc1NCc1cccnc1
The activation of the first is higher: 39.8% for the first, -9.1% for the second.

First: CCOc1ccc2nc(NCCNS(=O)(=O)c3ccccc3)c(C#N)cc2c1
Second: CCN(C(=O)CSc1ncn[nH]1)c1cccc2ccccc12
The activation of the first is lower: 9.2% for the first, 16.4% for the second.

First: Cc1ccc(-c2noc(CCC(N)=O)n2)cc1
Second: Cc1ccc(-c2noc(CN3CCN(Cc4ccccc4)CC3)n2)cc1
The activation of the first is lower: 9.8% for the first, 16.7% for the second.

First: COc1ccc2[nH]c(=O)c(-c3noc(-c4ccc(F)cc4)n3)cc2c1
Second: COc1cc(-c2nc(S(=O)(=O)c3ccc(Cl)cc3)c(N(C)C)o2)cc(OC)c1OC
The activation of the first is higher: -0.1% for the first, -17.6% for the second.

First: CCOC(=O)CSc1nnc(CNc2nc(-c3ccccc3)cs2)n1C
Second: COc1ccccc1NC(=O)CSc1nnc(-c2ccoc2C)n1CCc1ccccc1
The activation of the first is higher: 11.1% for the first, -3.3% for the second.

Compared with Cc1nc2ccc(C(=O)N3CCSCC3)cc2s1, O=C(Nc1cccc2cccnc12)c1cccc(N2C(=O)CCC2=O)c1 is higher in activation: 0.4% for the first, 9% for the second.

First: Cc1ccc(C(c2nnnn2CS(=O)(=O)c2ccc(C)cc2)N2CCC(C(N)=O)CC2)cc1 (stereo not given)
Second: CCn1c(COc2ccc(OC)cc2)nnc1SCC(=O)Nc1cc(OC)ccc1OC
The activation of the first is higher: -4.8% for the first, -13.5% for the second.

First: N#Cc1c(NC(=O)CCCN2C(=O)c3ccccc3C2=O)oc(-c2ccccc2)c1-c1ccccc1
Second: COc1cc(C2C(C(=O)c3ccc(C)o3)=C(O)C(=O)N2CCc2ccccc2)ccc1O (stereo not given)
The activation of the first is higher: 12.7% for the first, 8.7% for the second.

Compared with CCCc1[nH]nc2c1C(c1c(C)nn(-c3ccccc3)c1Cl)C(C#N)=C(N)O2 (stereo not given), Cc1ccccc1N1C(=O)C2ON(c3ccccc3)C(c3ccncc3)C2C1=O (stereo not given) is lower in activation: 6.3% for the first, 5.4% for the second.

Going from CNC(=O)NCCN1CCCC1=O to Cn1nnc(NC(=O)CSc2ncn[nH]2)n1, the activation rises from 1% to 4.4%.

Work on c1ccc(CSc2nnc(-c3ccco3)c(-c3ccco3)n2)cc1 yielded an activation of 0.5%.

COc1ccccc1-c1cc(C(=O)N2CCCCC2)no1 was tested, and the activation was 82.1% (active).
For Cc1ccc(-n2nc3cc(Cl)c(NC(=O)c4ccco4)cc3n2)cc1, the activation was 70.4% (active).
For COc1ccc(OCc2ccc(-c3nc4ccccc4c(=O)n3N)o2)cc1, the activation was 59% (active).
For O=C(CSCc1cccs1)N1CCCC1, the activation was 60.5% (active).
For O=C(CSc1nnc2ccccn12)c1ccccc1, the activation was 55.3% (active).
For Clc1ccc(Cc2nnc(-c3cccs3)o2)cc1, the activation was 59.5% (active).
COC(=O)c1ccc(NCC(=O)c2ccccc2)cc1 was tested, and the activation was 68.7% (active).
In the case of N#Cc1nc(Cc2ccccc2)oc1NCCc1ccccc1, the activation is reported as 63.4% (active).
With Cc1ccc(Cc2nc(-c3cccc(C)c3)no2)cc1 the activation was 53.9% (active).
For Cc1cccc(-c2noc(-c3ccc(F)cc3)n2)c1, the activation was 77.6% (active).
With COc1ccc(NC(=O)Nc2cccc3cccnc23)cc1 the activation was 65.5% (active).
c1ccc(CSc2nnc(-c3ccco3)n2Cc2ccccc2)cc1 was tested, and the activation was 76% (active).
For COc1cc(C2C3C(=O)N(c4ccccc4)C(=O)C3ON2c2ccccc2)ccc1O (stereo not given), the activation was 51.7% (active).
With CC(C)(C)c1ccc(C(=O)CSc2ncn[nH]2)cc1 the activation was 57.1% (active).
